From ChEMBL document CHEMBL1153440, “Hexosamine template. A platform for modulating gene expression and for sugar-based drug discovery” (2009)
Activity calls are given as the source filed them. The rule behind the calls is not given here.

Legend:
HCT-116 [1] = test: Growth inhibition of human HCT116 cells after 3 days; type: functional, cell-based
Method in brief: (§1)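 Cells seeded in 6-well plates (MDA-MB-231 2.0–2.7×10^5, HCT-116 1.0×10^5 cells/well) with analog in ethanol (vehicle <0.5% v/v), grown 3 days at 37 °C, 5% CO2; cell numbers by Coulter particle counter, two 100 μl counts per sample.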

MDA-MB-231 [2] = test: Increase in EGR1 mRNA expression in human MDA-MB-231 cells at 45 uM after 3 days by qRT-PCR relative to control; type: functional
MDA-MB-231 [3] = test: Increase in ID1 mRNA expression in human MDA-MB-231 cells at 45 uM after 3 days by qRT-PCR; type: functional, cell-based
MDA-MB-231 [4] = test: Increase in VEGFA mRNA expression in human MDA-MB-231 cells at 45 uM after 3 days by qRT-PCR; type: functional, cell-based
MDA-MB-231 [5] = test: Increase in NQO1 mRNA expression in human MDA-MB-231 cells at 45 uM after 3 days by qRT-PCR; type: functional, cell-based
MDA-MB-231 [6] = test: Increase in TGF-beta1 mRNA expression in human MDA-MB-231 cells at 45 uM after 3 days by qRT-PCR; type: functional, cell-based
MDA-MB-231 [7] = test: Increase in ID1 mRNA expression in human MDA-MB-231 cells at 60 uM after 3 days by qRT-PCR; type: functional, cell-based
MDA-MB-231 [8] = test: Increase in VEGFA mRNA expression in human MDA-MB-231 cells at 60 uM after 3 days by qRT-PCR; type: functional, cell-based
MDA-MB-231 [9] = test: Increase in NQO1 mRNA expression in human MDA-MB-231 cells at 60 uM after 3 days by qRT-PCR; type: functional, cell-based
MDA-MB-231 [10] = test: Increase in TGF-beta1 mRNA expression in human MDA-MB-231 cells at 60 uM after 3 days by qRT-PCR; type: functional, cell-based
MDA-MB-231 [11] = test: Increase in ID1 mRNA expression in human MDA-MB-231 cells at 75 uM after 3 days by qRT-PCR; type: functional, cell-based
MDA-MB-231 [12] = test: Increase in VEGFA mRNA expression in human MDA-MB-231 cells at 75 uM after 3 days by qRT-PCR; type: functional, cell-based
MDA-MB-231 [13] = test: Increase in NQO1 mRNA expression in human MDA-MB-231 cells at 75 uM after 3 days by qRT-PCR; type: functional, cell-based
MDA-MB-231 [14] = test: Increase in TGF-beta1 mRNA expression in human MDA-MB-231 cells at 75 uM after 3 days by qRT-PCR; type: functional, cell-based
MDA-MB-231 [15] = test: Increase in EGR1 mRNA expression in human MDA-MB-231 cells at 60 uM after 3 days by qRT-PCR relative to control; type: functional
MDA-MB-231 [16] = test: Increase in EGR1 mRNA expression in human MDA-MB-231 cells at 75 uM after 3 days by qRT-PCR relative to control; type: functional
MDA-MB-231 [17] = test: Decrease in EGR1 protein expression in human MDA-MB-231 cells at >45 uM after 3 days by Western blotting relative to control; type: functional
Method in brief: (§2)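 Treated cells (3 days unless stated; HCT-116 also 24 h) washed in ice-cold PBS, lysed in RIPA with protease inhibitors; equal protein (5–20 μg, BCA) run on 4–15% Tris-HCl gel, transferred to nitrocellulose, blocked in 5% milk/TBST, primary antibody 2 h RT or overnight 4 °C, HRP secondary 1 h; chemiluminescence, densitometry. β-actin antibody also used. Two independent experiments.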

HCT-116 [18] = test: Increase in EGR1 mRNA expression in human HCT116 cells after 24 hrs by qRT-PCR; type: functional, cell-based
HCT-116 [19] = test: Decrease in EGR1 mRNA expression in human HCT116 cells after 3 days by qRT-PCR; type: functional, cell-based
HCT-116 [20] = test: Decrease in EGR1 protein expression in human HCT116 cells after 24 hrs by Western blotting; type: functional, cell-based; method in brief: as §2
HCT-116 [21] = test: Increase in EGR1 protein expression in human HCT116 cells after 3 days by Western blotting; type: functional, cell-based; method in brief: as §2
MDA-MB-231 [22] = test: Suppression of TP53 mRNA expression in human MDA-MB-231 cells at 60 uM after 3 days by qRT-PCR; type: functional, cell-based
MDA-MB-231 [23] = test: Suppression of TP53 mRNA expression in human MDA-MB-231 cells at 75 uM after 3 days by qRT-PCR; type: functional, cell-based
MDA-MB-231 [24] = test: Decrease in TP53 protein level in human MDA-MB-231 cells at 15 uM after 3 days by Western blotting; type: functional, cell-based; method in brief: as §2
HCT-116 [25] = test: Decrease in TP53 protein expression in human HCT116 cells assessed as protein levels at 20 uM after 3 days by Western blotting; type: functional; set-up: scale not given: the % may be the effect or the level left; method in brief: as §2
HCT-116 [26] = test: Decrease in TP53 protein expression in human HCT116 cells assessed as protein levels at 25 uM after 3 days by Western blotting; type: functional; set-up: scale not given: the % may be the effect or the level left; method in brief: as §2
HCT-116 [27] = test: Increase in HPSE protein level in human HCT116 cells at 20 uM after 3 days by Western blotting; type: functional; method in brief: as §2
HCT-116 [28] = test: Increase in HPSE protein level in human HCT116 cells at 25 uM after 3 days by Western blotting; type: functional; method in brief: as §2
HCT-116 [29] = test: Suppression of TP53 protein expression in human HCT116 cells at 20 uM after 3 days by Western blotting; type: functional, cell-based; method in brief: as §2
HCT-116 [30] = test: Suppression of TP53 protein expression in human HCT116 cells at 25 uM after 3 days by Western blotting; type: functional, cell-based; method in brief: as §2
MDA-MB-231 [31] = test: Growth inhibition of human MDA-MB-231 cells after 3 days; type: functional, cell-based; method in brief: as §1
HCT-116 [32] = test: Decrease in TP53 mRNA level in human HCT116 cells at >=15 uM after 3 days by qRT-PCR
MDA-MB-231 [33] = test: Suppression of MUC1 mRNA expression in human MDA-MB-231 cells by qRT-PCR; type: functional, cell-based
MDA-MB-231 [34] = test: Growth inhibition of human MDA-MB-231 cells; type: functional, cell-based
MDA-MB-231 [35] = test: Increase in sialic acid production in human MDA-MB-231 cells by periodate-resorcinal assay; type: functional, cell-based
MDA-MB-231 [36] = test: Increase in ID1 mRNA expression in human MDA-MB-231 cells after 3 days by qRT-PCR; type: functional, cell-based
MDA-MB-231 [37] = test: Increase in VEGFA mRNA expression in human MDA-MB-231 cells after 3 days by qRT-PCR; type: functional, cell-based
MDA-MB-231 [38] = test: Increase in NQO1 mRNA expression in human MDA-MB-231 cells after 3 days by qRT-PCR; type: functional, cell-based
MDA-MB-231 [39] = test: Increase in TGF-beta1 mRNA expression in human MDA-MB-231 cells after 3 days by qRT-PCR; type: functional, cell-based

CCCC(=O)OC[C@H]1OC(O)[C@@H](NC(C)=O)[C@@H](OC(=O)CCC)[C@@H]1OC(=O)CCC (some centres undefined)
Activity (HCT-116 [1]): Active
fold change (FC) (MDA-MB-231 [2]): 2
Activity (MDA-MB-231 [3]): Active
Activity (MDA-MB-231 [4]): Active
Activity (MDA-MB-231 [5]): Active
Activity (MDA-MB-231 [6]): Active
Activity (MDA-MB-231 [7]): Active
Activity (MDA-MB-231 [8]): Active
Activity (MDA-MB-231 [9]): Active
Activity (MDA-MB-231 [10]): Active
Activity (MDA-MB-231 [11]): inactive
Activity (MDA-MB-231 [12]): inactive
Activity (MDA-MB-231 [13]): inactive
Activity (MDA-MB-231 [14]): inactive
fold change (FC) (MDA-MB-231 [15]): 25
fold change (FC) (MDA-MB-231 [16]): 25
fold change (FC) (MDA-MB-231 [17]): 2
Activity (HCT-116 [18]): Active
Activity (HCT-116 [19]): Active
Activity (HCT-116 [20]): Active
Activity (HCT-116 [21]): Active
Activity (MDA-MB-231 [22]): Active
Activity (MDA-MB-231 [23]): Active
Activity (MDA-MB-231 [24]): Active
Activity (HCT-116 [25]): <=5%
Activity (HCT-116 [26]): <=5%
fold change (FC) (HCT-116 [27]): >=50
fold change (FC) (HCT-116 [28]): >=50
Activity (HCT-116 [29]): Active
Activity (HCT-116 [30]): Active
Activity (MDA-MB-231 [31]): Active
Activity (HCT-116 [32]): Active

CCCC(=O)OC[C@H]1OC(OC(C)=O)[C@@H](NC(C)=O)[C@@H](OC(C)=O)[C@@H]1OC(C)=O (some centres undefined)
Activity (MDA-MB-231 [33]): Active
Activity (MDA-MB-231 [34]): Active
Activity (MDA-MB-231 [35]): Active

CCCC(=O)OC[C@H]1OC(OC(=O)CCC)[C@@H](NC(C)=O)[C@@H](OC(=O)CCC)[C@@H]1OC(=O)CCC (some centres undefined)
Activity (MDA-MB-231 [35]): Active

CC(=O)N[C@@H]1C(OC(C)=O)O[C@H](COC(C)=O)[C@@H](OC(C)=O)[C@@H]1OC(C)=O (some centres undefined)
Activity (MDA-MB-231 [33]): Active
Activity (MDA-MB-231 [35]): Active

CCCC(=O)OC1O[C@H](COC(C)=O)[C@@H](OC(C)=O)[C@H](OC(C)=O)[C@@H]1NC(C)=O (some centres undefined)
Activity (MDA-MB-231 [34]): Active
Activity (MDA-MB-231 [35]): Active

CCCC(=O)OC1O[C@H](CO)[C@@H](OC(=O)CCC)[C@H](OC(=O)CCC)[C@@H]1NC(C)=O (some centres undefined)
Activity (MDA-MB-231 [36]): inactive
Activity (MDA-MB-231 [37]): inactive
Activity (MDA-MB-231 [38]): inactive
Activity (MDA-MB-231 [39]): inactive
